Data reported in ChEMBL document CHEMBL3407422, “2-(2-oxo-morpholin-3-yl)-acetamide derivatives as broad-spectrum antifungal agents” (J Med Chem, 2015).
Values after ≈ are worked out from the molar mass of the structure shown. Active and inactive are the calls of the source. No cut-off for these calls is given here.

Columns and labels:
[1] = test system: Candida albicans; assay: Antifungal activity against Candida albicans SC5314 after 24 hrs; assay type: functional
In short: (§1)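 Overnight YPD cultures diluted in PBS (1/200 for C. albicans, 1/400 for C. glabrata). Cells treated with compound, or 2.5% DMSO as solvent control, for 24 h at 37 °C. CFUs then counted; MFC is the concentration giving 99% killing of the inoculum.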

[2] = test system: Nakaseomyces glabratus; assay: Antifungal activity against Candida glabrata BG2 after 24 hrs; assay type: functional; in short: as §1
[3] = test system: Aspergillus fumigatus; assay: Antifungal activity against Aspergillus fumigatus CBS 117202 after 24 hrs by two-fold dilution method; assay type: functional; conditions: CBS 117202, 24 h
In short: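 Spores at 2×10^4 spores/mL in potato dextrose broth, incubated with a 2-fold compound dilution series for 24 h at 25 °C. Growth read by microspectrophotometry of the liquid cultures. MIC taken as the lowest concentration inhibiting fungal growth.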

[4] = Half life in human plasma; assay type: ADME, cell-free
[5] = Half life in mouse plasma; assay type: ADME, cell-free
[6] = test system: Candida albicans; assay: Antifungal activity against Candida albicans SC5314 infected in BALB/c mouse assessed as reduction in reduction in fungal load in kidney at 10 mg/kg/day, ip for 5 days relative to vehicle-treated control; assay type: functional, organism-based
In short: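 BALB/c mice given cyclophosphamide 100 mg/kg at 4 days and 24 h before infection and at 3 days after. Infected IV with 2×10^3 SC5314 cells in saline. Dosed IP daily for 5 days from 16 h post-infection, in DMSO/0.5% methylcellulose (5/95). Organs taken on day 7, homogenized and plated on BHI agar (18 h, 37 °C). CFU/g compared with vehicle.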

SMILES | MFC99 [1] [µg/mL] | other results
CC(C)c1ccc(NC(=O)CC2C(=O)OC(C)(C)CN2C)cc1 (stereo not given) | >25 | 
CC(C)c1ccc(NC(=O)CC2C(=O)OC(C)(C)CN2C2CC2)cc1 (stereo not given) | >25 | 
CCN1CCOC(=O)C1CC(=O)Nc1ccc(C(C)C)cc1 (stereo not given) | 12.5 (≈ 41.1 µM) | MFC99 [2]: 12.5 µg/mL (≈ 41.1 µM); MIC [3]: 12.5 µg/mL (≈ 41.1 µM); half-life [4]: 22 min; half-life [5]: 32 min
CCN1C[C@@H](C)OC(=O)C1CC(=O)Nc1ccc(C(C)C)cc1 (stereo not given in full) | 12.5 (≈ 39.3 µM) | half-life [4]: 55 min
CCN1CC(C)(C)OC(=O)C1CC(=O)NCc1cccc(C)c1 (stereo not given) | 12.5 (≈ 39.3 µM) | 
CCCN1CC(C)(C)OC(=O)C1CC(=O)Nc1ccc(C(C)C)cc1 (stereo not given) | >25 | 
CC(=O)N1CC(C)(C)OC(=O)C1CC(=O)Nc1ccc(C(C)C)cc1 (stereo not given) | >25 | 
CC(C)c1ccc(NC(=O)CC2C(=O)OC(C)(C)CN2S(C)(=O)=O)cc1 (stereo not given) | >25 | 
CCN1CC(C)(C)OC(=O)C1CC(=O)Nc1cccnc1 (stereo not given) | >50 | 
CCN1CC(C)(C)OC(=O)C1CC(=O)Nc1c(C)noc1C (stereo not given) | >50 | 
CCN1CC(C)(C)OC(=O)C1C(C)(C)C(=O)Nc1ccc(C(C)C)cc1 (stereo not given) | >50 | 
CCN1C[C@@H](c2ccccc2)OC(=O)C1CC(=O)Nc1ccc(C(C)C)cc1 (stereo not given in full) | 12.5 (≈ 32.9 µM) | half-life [4]: 31 min
CCN1CC(C)(C)OC(=O)C1CC(=O)NCc1ccc(Cl)c(Cl)c1 (stereo not given) | 12.5 (≈ 33.5 µM) | 
CCN1CC(C)(C)OC(=O)C1CC(=O)Nc1ccnn1C (stereo not given) | >50 | 
CCN1CC(C)(C)OC(=O)C1CC(=O)NCCc1ccccc1 (stereo not given) | 25 (≈ 78.5 µM) | 
CCN1CC(C)(C)OC(=O)C1CC(=O)NCc1cccc(Cl)c1 (stereo not given) | 6.25 (≈ 18.4 µM) | 
CCN1CC(CC)(CC)OC(=O)C1CC(=O)Nc1ccc(C(C)C)cc1 (stereo not given) | >25 | 
CCN1CCOCC1CC(=O)Nc1ccc(C(C)C)cc1 (stereo not given) | >50 | 
CCN1CC(C)(C)OC(=O)C1CC(=O)N(C)c1ccccc1 (stereo not given) | >50 | 
CCN1CC(C)(C)OC(=O)C1CC(=O)Nc1ccccn1 (stereo not given) | >50 | 
CCN1CC(C)(C)OC(=O)C1CC(=O)NCc1cccs1 (stereo not given) | 25 (≈ 80.5 µM) | 
CCN1CC(C)(C)OC(=O)C1CC(=O)Nc1ccc2scnc2c1 (stereo not given) | >50 | 
CCN1CC(C)(C)OC(=O)C1CC(=O)NC1CCCC1 (stereo not given) | 50 (≈ 177 µM) | 
CCN1CC(C)(C)OC(=O)C1CC(=O)N1CCOCC1 (stereo not given) | >50 | 
CCN1CC(C)(C)OC(=O)C1CC(=O)Nc1ccncn1 (stereo not given) | >50 | 
CCN1C[C@H](C)OC(=O)C1CC(=O)Nc1ccc(C(C)C)cc1 (stereo not given in full) | 12.5 (≈ 39.3 µM) | half-life [4]: 57 min
OC(Cn1cncn1)(Cn1cncn1)c1ccc(F)cc1F [FLUCONAZOLE] | >100 | Activity [6]: Active
